Legend:
[1] = melting temperature; fluorescence melt of hairpins on a sequencing array, two-state fit, raised by 9.35 °C to match UV melts; conditions: sodium 0.088 M
Summary of the method: (§1)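 Folding enthalpy and melting temperature were estimated with bootstrapped two-state fits and combined across four replicates by inverse-variance weighting, with fitted temperatures raised by 9.35 °C to match UV melts. The data were Cy3 fluorescence of library hairpins, with annealed Cy3 and quencher oligos, on a sequenced MiSeq flow cell in 50 mM Na-HEPES pH 8.0, 25 mM NaCl, imaged in 2.5 °C steps up to 60 °C and normalised to pre-quench Cy3 and control constructs.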

[2] = folding enthalpy; higher = less favourable; fluorescence melt of hairpins on a sequencing array, two-state fit; conditions: sodium 0.088 M
Summary of the method: as §1

| Sequence | Tm [1] | folding enthalpy [2] |
| --- | --- | --- |
| CGTCACCGGAAACGGACG (((..(((....)))))) | 36.4 °C | -21.6 kcal/mol |
| CGTCCACGGAAACGTACG (((..(((....)))))) | 28.5 °C | -15.7 kcal/mol |
| CGTCCGGAAACGGATACG ((((((....)))..))) | 40 °C | -18.1 kcal/mol |
| CGTCCGGAAACGGGCACG ((((((....)))..))) | 38.9 °C | -12.4 kcal/mol |
| CGTCCGGAAACGGGTACG ((((((....)))..))) | 42.4 °C | -25 kcal/mol |
| CGTCCGGAAACGGTAACG ((((((....)))..))) | 37.8 °C | -25.1 kcal/mol |
| CGTCGACGGAAACGTACG (((..(((....)))))) | 38.1 °C | -20.2 kcal/mol |
| CGTGCGGAAACGCCACG ((((((....))).))) | 53.8 °C | -25.4 kcal/mol |
| CGTGCGGAAACGCCTACG ((((((....)))..))) | 39.1 °C | -15.3 kcal/mol |
| CGTGCGGAAACGCTTACG ((((((....)))..))) | 38.4 °C | -22.6 kcal/mol |
| CGTGGACGGAAACGTACG (((..(((....)))))) | 36.6 °C | -20.3 kcal/mol |
| CGTGGCGGAAACGCACG (((.(((....)))))) | 53.7 °C | -26.5 kcal/mol |
| CGTGTCGGAAACGAAACG (((.(((....))).))) | 47.1 °C | -35.6 kcal/mol |
| CGTGTCGGAAACGAACG (((.(((....)))))) | 37.7 °C | -24.3 kcal/mol |
| CGTGTTCGGAAACGAACG (((..(((....)))))) | 42.1 °C | -8.25 kcal/mol |
| CGTTAGCGGAAACGCACG (((..(((....)))))) | 39.8 °C | -18.1 kcal/mol |
| CGTTCACGGAAACGTACG (((..(((....)))))) | 39 °C | -15.2 kcal/mol |
| CGTTCGGAAACGAAAACG ((((((....)))..))) | 34.9 °C | -24.8 kcal/mol |
| CGTTCGGAAACGAAGACG ((((((....)))..))) | 34.9 °C | -26.2 kcal/mol |
| CGTTCGGAAACGACCACG ((((((....)))..))) | 27.3 °C | -8.89 kcal/mol |
| CGTTCGGAAACGAGAACG ((((((....)))..))) | 41.2 °C | -27.9 kcal/mol |
| CGTTCGGAAACGAGGACG ((((((....)))..))) | 34.7 °C | -14.1 kcal/mol |
| CGTTGCGGAAACGCGACG (((.(((....))).))) | 67.4 °C | -30.5 kcal/mol |

| Sequence | Tm [1] | folding enthalpy [2] |
| --- | --- | --- |
| CGTTGGCGGAAACGCACG (((..(((....)))))) | 41.1 °C | -14.6 kcal/mol |
| CGTTTCGGAAACGACACG (((.(((....))).))) | 44.8 °C | -29.6 kcal/mol |
| CGTTTGCGGAAACGCACG (((..(((....)))))) | 39.8 °C | -10.4 kcal/mol |
| CTAGCGAAAGCTAG (((((....))))) | 63.2 °C | -19 kcal/mol |
| CTCGAGAAATCGAG (((((....))))) | 47.9 °C | -21.2 kcal/mol |
| CTCGTGAAAACGAG (((((....))))) | 53.5 °C | -21.4 kcal/mol |
| CTCTGGAAACAGAG (((((....))))) | 46.4 °C | -19.9 kcal/mol |
| CTCTTGAAAAAGAG (((((....))))) | 36.2 °C | -10.4 kcal/mol |
| CTGAAGAAATTCAG (((((....))))) | 33.4 °C | -12.5 kcal/mol |
| CTGACGAAAGTCAG (((((....))))) | 65 °C | -29 kcal/mol |
| CTGGTGAAAACCAG (((((....))))) | 52.8 °C | -20.3 kcal/mol |
| CTGTAGAAATACAG (((((....))))) | 39.4 °C | -14.5 kcal/mol |
| CTTGTGAAAACAAG (((((....))))) | 45.2 °C | -23.1 kcal/mol |
| GAAAAAGAAATTTTTC ((((((....)))))) | 28.1 °C | -14.6 kcal/mol |
| GAAAACCGAAAGGTGTTC (((.(((....))).))) | 44.9 °C | -19.9 kcal/mol |
| GAAAACCGAAAGGTTTC (((.(((....)))))) | 44.2 °C | -15.9 kcal/mol |
| GAAAACGAAAGTTTGTTC ((((((....)))..))) | 28.4 °C | -13.5 kcal/mol |
| GAAAACGGAAACGCTTTC ((((.((....)).)))) | 34.8 °C | -32.4 kcal/mol |
| GAAAAGCGAAAGCTGTTC (((.(((....))).))) | 44.9 °C | -18 kcal/mol |
| GAAAAGGGAAACCCTTTC ((((.((....)).)))) | 32.6 °C | -17 kcal/mol |
| GAAAATACGAAAGTATTC (((..(((....)))))) | 27.7 °C | -13.7 kcal/mol |
| GAAACACGAAAGTGATTC (((.(((....))).))) | 45.5 °C | -29.6 kcal/mol |
| GAAACAGGAAACTGCTTC (((.(((....))).))) | 31.6 °C | -21.9 kcal/mol |

From the array DNA melting data of Ke et al. (doi:10.1101/2024.01.08.574731)
